# In ChEMBL document CHEMBL1150125, “Antiplasmodial activity of alkaloids from various strychnos species” (J Nat Prod, 2002):
# How the values were obtained:
# Plasmodium falciparum [1] = assay: Antiplasmodial activity against chloroquine-sensitive Plasmodium falciparum FCA 20/ Ghana at 50 uM; settings: read-out: INH
# [2] = Selectivity index, ratio of IC50 for human HCT116 cells to IC50 for moderately chloroquine-resistant Plasmodium falciparum FCB1-R/Colombia; assay type: toxicity, cell-based, HCT-116; settings: HCT116 cells versus Plasmodium falciparum FCB1-R/Colombia, read-out: Ratio IC50
# Outline: (§1)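 Selectivity index = IC50 in HCT-116 cells / IC50 in P. falciparum. Cell IC50: 5000 HCT-116 cells per well with drug, DMSO controls, 72 h incubation, then WST-1 for 30 min at 37 °C. Absorbance read against a cell-free blank and expressed as percent of control. Two independent experiments, each in triplicate, means ± SEM.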
# Plasmodium falciparum [3] = assay: Antiplasmodial activity against chloroquine-sensitive Plasmodium falciparum FCA 20/ Ghana by [3H]hypoxanthine uptake; assay type: functional, organism-based
# Outline: (§2)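 Asexual erythrocytic stages kept in continuous culture (Trager and Jensen method). Each sample run as eight 4-fold dilutions, final 20 to 0.0012 µg/mL, in duplicate. IC50 and IC90 derived; number of independent experiments per value given separately.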
# [4] = Selectivity index, ratio of IC50 for human HCT116 cells to IC50 for chloroquine-sensitive Plasmodium falciparum FCA 20/ Ghana; assay type: toxicity, cell-based, HCT-116; settings: HCT116 cells versus Plasmodium falciparum FCA 20/Ghana, read-out: Ratio IC50; outline: as §1
# Plasmodium falciparum [5] = assay: Antiplasmodial activity against chloroquine-resistant Plasmodium falciparum W2/Indochina by [3H]hypoxanthine uptake; assay type: functional, organism-based; outline: as §2
# HCT-116 = assay: Cytotoxicity against human HCT116 cells after 72 hrs by WST1 assay; assay type: cell-based; settings: HCT-116, 72 h
# Outline: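 HCT-116 colon cancer cells were seeded at 5000 per well in medium containing the test drugs, with matched DMSO controls. After 72 h, WST-1 was added for 30 min at 37 °C. Absorbance was read against a cell-free medium plus WST-1 blank and expressed as percent of control. Two independent experiments were run, each in triplicate, and means ± SEM were calculated.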
# [6] = Selectivity index, ratio of IC50 for human HCT116 cells to IC50 for chloroquine-resistant Plasmodium falciparum W2/Indochina; assay type: toxicity, cell-based, HCT-116; settings: HCT116 cells versus Plasmodium falciparum W2/Indochina, read-out: Ratio IC50; outline: as §1
# Plasmodium falciparum [7] = assay: Antiplasmodial activity against chloroquine-resistant Plasmodium falciparum FCB1-R/Colombia by [3H]hypoxanthine uptake; assay type: functional, organism-based; outline: as §2
# [8] = Plasmodium falciparum, FCA 20/ Ghana
# [9] = Plasmodium falciparum, W2/Indochina
# [10] = Plasmodium falciparum, FCB1-R/Colombia
Structure (SMILES),inhibition at 50 µM (Plasmodium falciparum [1]),selectivity ratio [2],IC50 (Plasmodium falciparum [3]; [8]),IC90 (Plasmodium falciparum [3]; [8]),selectivity ratio [4],IC50 (Plasmodium falciparum [5]; [9]),IC90 (Plasmodium falciparum [5]; [9]),IC50 (HCT-116),selectivity ratio [6],IC50 (Plasmodium falciparum [7]; [10]),IC90 (Plasmodium falciparum [7]; [10]),IC50 (Plasmodium falciparum [3]),IC90 (Plasmodium falciparum [3]),IC50 (Plasmodium falciparum [5]),IC90 (Plasmodium falciparum [5]),IC50 (Plasmodium falciparum [7]),IC90 (Plasmodium falciparum [7])
CC [ETHANE],< 30%,,,,,,,,,,,,,,,,
C/C=C1/CN2CCc3c([nH]c4ccccc34)[C@@H]2C[C@@H]1C1=CN2c3ccccc3[C@@]34CCN5CC6=CCO[C@@H]1[C@@H]([C@H]23)[C@H]6C[C@H]54 [LONGICAUDATINE],,8.81,986 nM,3870 nM,4.59,569 nM,4830 nM,4930 nM,7.96,560 nM,3640 nM,,,,,,
C/C=C1\CN2CC[C@]34c5ccccc5N5[C@@H]6O[C@H]([C@H]([C@H]53)[C@H]1C[C@H]24)N1c2ccccc2[C@]23CCN4C/C(=C/C)[C@H](C[C@H]42)[C@H]6[C@H]13 (stereo in doubt; 52) [MATOPENSINE],,33.1,,,9.59,,,12000 nM,49.5,,,1250 nM,6630 nM,243 nM,7740 nM,362 nM,4110 nM
O=C1C[C@@H]2OCC=C3CN4[C@@H](C5=C[C@@H]6[C@@H]7N(C5=O)c5ccccc5[C@@]75CCN7C/C(=C/CO)[C@@H]6C[C@H]75)C[C@]56c7ccccc7N1[C@H]5[C@@H]2[C@H]3C[C@H]46 [STRYCHNOGUCINE B],,28.3,617 nM,3790 nM,24.3,85 nM,358 nM,15000 nM,176,529 nM,2240 nM,,,,,,
C/C=C1\CN2CC[C@]34c5ccccc5N5[C@H]3[C@@H]([C@H]3O[C@@H]5[C@]5(OC)[C@@H]6N3c3ccccc3[C@@]63CCN6C/C(=C\C)[C@@H]5C[C@H]63)[C@H]1C[C@H]24,,15.9,540 nM,2530 nM,45.3,122 nM,2840 nM,24500 nM,200,1540 nM,9520 nM,,,,,,
